In ChEMBL document CHEMBL3272174, “Molecular structural effects involved in the interaction of quinolinemethanolamines with DNA. Implications for antimalarial action” (1977):
Calls of active or inactive are those of the source.

How the values were obtained:
[1] = test system: Escherichia coli; assay: Binding affinity to closed circular superhelical Escherichia coli ColE1 DNA by viscometric titrations
[2] = test system: Plasmodium berghei; assay: Antimalarial activity against Plasmodium berghei infected in mouse assessed as increase in mean survival time at 80 mg/kg measured after 60 days post infection relative to control; type: functional
Procedure, shortened: (§1)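 Tested at Walter Reed Army Institute of Research (communicated data) in mice infected with P. berghei. Five mice per test. Read-out is the increase in mean survival time (ΔMST, days) over the control group. Activity is defined as ΔMST above 6.1 days. Cure (C) is scored when at least one of the five mice survives to 60 days postinfection.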

[3] = test system: Plasmodium berghei; assay: Antimalarial activity against Plasmodium berghei infected in mouse assessed as increase in mean survival time at 640 mg/kg measured after 60 days post infection relative to control; type: functional
Procedure, shortened: as §1

[4] = test system: Plasmodium berghei; assay: Antimalarial activity against Plasmodium berghei infected in mouse assessed as increase in mean survival time at 40 mg/kg measured after 60 days post infection relative to control; type: functional
Procedure, shortened: as §1

[5] = test system: Plasmodium berghei; assay: Antimalarial activity against Plasmodium berghei infected in mouse assessed as increase in mean survival time at 320 mg/kg measured after 60 days post infection relative to control; type: functional
Procedure, shortened: as §1

[6] = test system: Calf thymus DNA; assay: Binding affinity to sonicated calf thymus DNA by viscometric titrations; type: nucleic-acid assay; conditions: Bos taurus
Procedure, shortened: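 Sonicated calf thymus DNA (1.0-3.0 mL) titrated with small aliquots of concentrated drug stock in a semimicro Ubbelohde dilution viscometer at 25 °C, in standard buffer. Volume change stayed at or below 3%, and DNA dilution was corrected. Reduced specific viscosity ratio plotted against drug/nucleotide molar ratio.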

[7] = test system: Plasmodium berghei; assay: Antimalarial activity against Plasmodium berghei infected in mouse assessed as increase in mean survival time at 160 mg/kg measured after 60 days post infection relative to control; type: functional
Procedure, shortened: as §1

[8] = test system: Calf thymus DNA; assay: Binding affinity to sonicated calf thymus DNA at 10^-3 M by spectroscopy; type: nucleic-acid assay; conditions: Bos taurus
Procedure, shortened: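 Difference spectra: sonicated calf thymus DNA (2.3×10^-3 M) and drug (3.5×10^-4 M) in standard pH 7.0 phosphate/EDTA buffer were loaded in separate compartments of 10-mm tandem cells to set a baseline. Equal volumes were then mixed and read against the separated solutions.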

[9] = test system: Calf thymus DNA; assay: Binding affinity to calf thymus DNA assessed as melting temperature at 10^-4 M by thermal denaturation assay; type: nucleic-acid assay; conditions: Bos taurus
Procedure, shortened: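 Calf thymus DNA dissolved in standard buffer (3.8×10^-3 M NaH2PO4, 5×10^-4 M EDTA, pH 7.0, ionic strength 0.0095) and dialyzed against it. Thermal denaturation: DNA at 10^-4 M (nucleotide equivalents), drug at 10^-4 M. Absorbance recorded as a function of temperature in stoppered 1.0-cm quartz cuvettes, with a thermistor in the cell block.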

[10] = test system: Escherichia coli; assay: Inhibition of Escherichia coli RNA polymerase assessed as reduction in RNA transcription at compound/DNA molar ratio of 1
[11] = test system: Plasmodium berghei; assay: Antimalarial activity against Plasmodium berghei infected in mouse assessed as increase in mean survival time at 80 to 640 mg/kg measured after 60 days post infection relative to control; type: functional, organism-based
[12] = test system: Calf thymus DNA; assay: Binding affinity to calf thymus DNA assessed as melting temperature at 10^-5 M by thermal denaturation assay; type: nucleic-acid assay; conditions: Bos taurus
Procedure, shortened: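 Thermal melting of dialyzed calf thymus DNA (10^-4 M nucleotide) with drug at 10^-5 M, in standard phosphate/EDTA buffer at pH 7.0. Absorbance followed against temperature in 1.0-cm stoppered quartz cuvettes, with temperature monitored by a cell-block thermistor.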

| SMILES | Activity [1] | Activity [6] | Activity [8] | Tm [9] | also measured |
| --- | --- | --- | --- | --- | --- |
| NC(=O)c1cc(C(O)C2CCCCN2)c2cccc(C(F)(F)F)c2n1 (configuration not stated) | inactive | Active | Active | 64.9 °C | fold change (FC) [2]: 0.3; fold change (FC) [3]: 7.9; fold change (FC) [4]: 0.3; fold change (FC) [5]: 0.7; fold change (FC) [7]: 0.5 |
| O[C@@H](c1cc(C(F)(F)F)nc2c(C(F)(F)F)cccc12)[C@H]1CCCCN1 (relative stereo) | inactive | inactive | Active | 63 °C | Activity [10]: inactive; Activity [11]: Active |
| CCN(CC)CCCC(C)Nc1c2ccc(Cl)cc2nc2ccc(OC)cc12 (configuration not stated) | Active | Active | – | – | Tm [12]: 88 °C |
| C=C[C@H]1CN2CC[C@H]1C[C@H]2[C@H](O)c1ccnc2ccc(OC)cc12 | – | Active | Active | 66.3 °C | – |
| NCCCCN | inactive | – | – | – | – |
| CCN(CC)CCCC(C)Nc1ccnc2cc(Cl)ccc12 (configuration not stated) | inactive | Active | – | – | Tm [12]: 75 °C |
| OC(c1cc(C(F)(F)F)nc2c(F)cccc12)C1CCCCN1 (configuration not stated) | inactive | inactive | Active | 61.5 °C | fold change (FC) [2]: 4.1; fold change (FC) [5]: 7.1 |
| COc1cccc2c1C(=O)c1c(O)c3c(c(O)c1C2=O)C[C@@](O)(C(C)=O)C[C@@H]3O[C@H]1C[C@H](N)[C@H](O)[C@H](C)O1 | – | – | – | – | Activity [10]: Active |
